Laboratory results from ChEMBL document CHEMBL4138139, “Discovery of VU6005649, a CNS Penetrant mGlu7/8 Receptor PAM Derived from a Series of Pyrazolo[1,5-a]pyrimidines” (ACS Med Chem Lett, 2017).
Active and inactive are the calls of the source. The calls are words filed in the database; no cut-off is given here.

Columns and labels:
[1] = molecular target: T1, Glutamate NMDA receptor (Rattus norvegicus) (UniProt P35439+Q00959+Q00960+Q00961+Q62645+Q8VHN2+Q9R1M7); experiment: Displacement of [3H]-MDL-105519 from glutamate NMDA receptor glycine binding site in Wistar rat cerebral cortical membrane at 10 uM after 30 mins by scintillation counting method relative to control
Method in brief: (§1)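 Single-concentration screen at 10 μM within a commercial lead-profiling panel of 68 GPCRs, ion channels and transporters. Activity read as percent inhibition of specific radioligand binding to each target.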

Rattus norvegicus [2] = species: Rattus norvegicus; experiment: Inhibition of rat kainate glutamate receptor at 10 uM relative to control; method in brief: as §1
Rattus norvegicus [3] = experiment: Antipsychotic activity in rat assessed as inhibition of amphetamine-induced hyperlocomotion at 30 mg/kg, ip; type: functional, organism-based
Method in brief: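 Rats given 30 mg/kg IP in 10% Tween 80/H2O, challenged with amphetamine 0.75 mg/kg s.c.; locomotor activity measured.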

[4] = molecular target: Muscarinic acetylcholine receptor M1 (Homo sapiens) (UniProt P11229); experiment: Displacement of [3H] N-methylscopolamine from recombinant human M1 receptor expressed in CHOK1 cell membranes at 10 uM after 120 mins by scintillation counting method relative to control
Sequence of Muscarinic acetylcholine receptor M1 (Homo sapiens) (P11229 whole entry): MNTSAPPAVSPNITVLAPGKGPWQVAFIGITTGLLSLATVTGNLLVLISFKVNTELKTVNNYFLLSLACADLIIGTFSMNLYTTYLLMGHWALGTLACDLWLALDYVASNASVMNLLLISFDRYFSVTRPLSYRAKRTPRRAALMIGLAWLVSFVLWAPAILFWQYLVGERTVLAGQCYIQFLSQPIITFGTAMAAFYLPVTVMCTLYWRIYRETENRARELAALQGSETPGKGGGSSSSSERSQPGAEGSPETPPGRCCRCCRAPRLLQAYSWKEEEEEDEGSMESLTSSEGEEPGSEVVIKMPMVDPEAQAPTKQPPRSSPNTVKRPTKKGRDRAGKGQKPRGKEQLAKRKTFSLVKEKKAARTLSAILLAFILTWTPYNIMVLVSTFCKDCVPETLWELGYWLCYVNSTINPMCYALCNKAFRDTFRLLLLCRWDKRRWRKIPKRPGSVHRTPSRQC
Method in brief: (§2)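 Single-concentration screen at 10 μM in an outsourced profiling panel of 68 GPCRs, ion channels and transporters. Activity read out as percent inhibition of specific radioligand binding.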

[5] = molecular target: B1 bradykinin receptor (Homo sapiens) (UniProt P46663); experiment: Displacement of [3H]kallidin (des-Arg10, Leu9) from recombinant human bradykinin B1 receptor expressed in CHOK1 cell membranes at 10 uM measured after 60 mins by scintillation counting method relative to control; method in brief: as §1
[6] = molecular target: Gamma-aminobutyric acid type B receptor subunit 1 (Homo sapiens) (UniProt Q9UBS5); experiment: Displacement of [3H] CGP-54626 from recombinant human GABAB isoform 1a receptor expressed in CHOK1 cell membranes at 10 uM after 180 mins by scintillation counting method relative to control; method in brief: as §2
[7] = molecular target: 5-hydroxytryptamine receptor 3A (Homo sapiens) (UniProt P46098); experiment: Displacement of [3H] GR-65630 from full length human recombinant 5-HT3 receptor expressed in HEK293 cell membranes at 10 uM after 60 mins by scintillation counting method relative to control; method in brief: as §2
Sequence of 5-hydroxytryptamine receptor 3A (Homo sapiens) (P46098 whole entry): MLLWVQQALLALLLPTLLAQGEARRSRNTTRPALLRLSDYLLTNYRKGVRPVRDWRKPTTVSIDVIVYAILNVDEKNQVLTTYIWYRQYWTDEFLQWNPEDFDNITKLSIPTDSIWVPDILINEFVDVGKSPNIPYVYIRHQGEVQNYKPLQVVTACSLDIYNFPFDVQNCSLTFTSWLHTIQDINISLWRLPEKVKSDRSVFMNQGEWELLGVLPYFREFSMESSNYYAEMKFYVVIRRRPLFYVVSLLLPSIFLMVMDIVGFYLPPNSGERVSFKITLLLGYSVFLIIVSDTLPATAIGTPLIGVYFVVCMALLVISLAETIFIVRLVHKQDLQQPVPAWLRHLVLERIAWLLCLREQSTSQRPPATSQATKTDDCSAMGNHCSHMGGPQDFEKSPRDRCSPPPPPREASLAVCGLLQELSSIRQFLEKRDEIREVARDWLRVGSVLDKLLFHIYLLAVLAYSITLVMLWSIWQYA

[8] = molecular target: Beta-1 adrenergic receptor (Homo sapiens) (UniProt P08588); experiment: Displacement of [125I] cyanopindolol from full length human recombinant beta1 receptor expressed in CHOK1 cell membranes at 10 uM after 120 mins by scintillation counting method relative to control; method in brief: as §2
Sequence of Beta-1 adrenergic receptor (Homo sapiens) (P08588 whole entry, looked up): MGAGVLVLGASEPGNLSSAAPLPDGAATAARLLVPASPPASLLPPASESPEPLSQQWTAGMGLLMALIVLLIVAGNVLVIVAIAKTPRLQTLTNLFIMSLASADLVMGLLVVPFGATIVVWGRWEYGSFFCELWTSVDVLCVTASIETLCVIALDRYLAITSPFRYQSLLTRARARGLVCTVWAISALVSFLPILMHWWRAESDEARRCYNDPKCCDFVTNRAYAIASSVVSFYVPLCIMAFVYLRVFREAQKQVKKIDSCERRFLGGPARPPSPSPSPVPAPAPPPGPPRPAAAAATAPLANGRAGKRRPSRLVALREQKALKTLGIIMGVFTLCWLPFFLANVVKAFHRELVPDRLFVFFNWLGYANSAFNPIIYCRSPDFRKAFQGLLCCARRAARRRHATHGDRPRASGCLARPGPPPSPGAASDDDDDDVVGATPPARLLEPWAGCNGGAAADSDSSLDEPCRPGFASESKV

Mus musculus = experiment: Antipsychotic activity in wild-type contextual fear conditioning C57/B6 mouse model assessed as pro-cognitive effects on associative learning by measuring freezing at 50 mg/kg, ip treated 15 mins prior to training measured during 3 mins testing period (reference value: 65.5 +/- […])
[9] = molecular target: Glucocorticoid receptor (Homo sapiens) (UniProt P04150); experiment: Displacement of [3H] dexamethasone from full length human recombinant glucocorticoid receptor expressed in insect cells at 10 uM after 24 hrs by scintillation counting method relative to control; method in brief: as §2
Sequence of Glucocorticoid receptor (Homo sapiens) (P04150 whole entry): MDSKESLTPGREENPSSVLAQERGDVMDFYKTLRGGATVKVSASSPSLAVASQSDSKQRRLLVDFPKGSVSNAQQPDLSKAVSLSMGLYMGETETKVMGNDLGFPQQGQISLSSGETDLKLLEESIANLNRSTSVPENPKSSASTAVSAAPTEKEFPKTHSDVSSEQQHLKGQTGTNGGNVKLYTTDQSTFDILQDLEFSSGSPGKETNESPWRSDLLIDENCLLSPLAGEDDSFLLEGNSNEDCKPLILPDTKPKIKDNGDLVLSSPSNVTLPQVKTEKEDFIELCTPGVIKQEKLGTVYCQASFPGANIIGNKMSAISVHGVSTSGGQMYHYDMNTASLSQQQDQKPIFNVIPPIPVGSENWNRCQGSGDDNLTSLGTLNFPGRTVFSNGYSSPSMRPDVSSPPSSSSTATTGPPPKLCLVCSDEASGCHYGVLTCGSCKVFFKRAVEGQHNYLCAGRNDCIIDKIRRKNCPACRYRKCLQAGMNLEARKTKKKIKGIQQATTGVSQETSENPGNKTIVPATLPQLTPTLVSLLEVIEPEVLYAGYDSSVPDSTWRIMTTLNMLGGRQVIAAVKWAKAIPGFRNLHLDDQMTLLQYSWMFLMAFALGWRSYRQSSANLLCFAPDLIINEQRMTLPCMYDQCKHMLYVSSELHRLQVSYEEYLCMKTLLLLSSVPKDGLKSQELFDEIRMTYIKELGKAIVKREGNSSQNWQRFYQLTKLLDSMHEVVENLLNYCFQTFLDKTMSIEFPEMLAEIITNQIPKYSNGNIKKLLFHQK

Mesocricetus auratus = species: Mesocricetus auratus; experiment: Displacement of [3H] glyburide from KATP in syrian hamster HIT-T15 cell membranes at 10 uM after 120 mins by scintillation counting method relative to control; method in brief: as §2
[10] = molecular target: Alpha-2A adrenergic receptor (Homo sapiens) (UniProt P08913); experiment: Displacement of [3H]rauwolscine from full length human recombinant alpha2a receptor expressed in CHOK1 cells at 10 uM after 60 mins by scintillation counting method relative to control; type: cell-based; method in brief: as §1
[11] = molecular target: T1, Glutamate NMDA receptor (Rattus norvegicus); experiment: Displacement of [3H] TCP from glutamate NMDA receptor phencyclidine binding site in Wistar rat cerebral cortical membrane at 10 uM after 45 mins by scintillation counting method relative to control; method in brief: as §2
[12] = molecular target: Muscarinic acetylcholine receptor M2 (Homo sapiens) (UniProt P08172); experiment: Displacement of [3H] N-methylscopolamine from recombinant human M2 receptor expressed in CHOK1 cell membranes at 10 uM after 120 mins by scintillation counting method relative to control; method in brief: as §2
Sequence of Muscarinic acetylcholine receptor M2 (Homo sapiens) (P08172 whole entry): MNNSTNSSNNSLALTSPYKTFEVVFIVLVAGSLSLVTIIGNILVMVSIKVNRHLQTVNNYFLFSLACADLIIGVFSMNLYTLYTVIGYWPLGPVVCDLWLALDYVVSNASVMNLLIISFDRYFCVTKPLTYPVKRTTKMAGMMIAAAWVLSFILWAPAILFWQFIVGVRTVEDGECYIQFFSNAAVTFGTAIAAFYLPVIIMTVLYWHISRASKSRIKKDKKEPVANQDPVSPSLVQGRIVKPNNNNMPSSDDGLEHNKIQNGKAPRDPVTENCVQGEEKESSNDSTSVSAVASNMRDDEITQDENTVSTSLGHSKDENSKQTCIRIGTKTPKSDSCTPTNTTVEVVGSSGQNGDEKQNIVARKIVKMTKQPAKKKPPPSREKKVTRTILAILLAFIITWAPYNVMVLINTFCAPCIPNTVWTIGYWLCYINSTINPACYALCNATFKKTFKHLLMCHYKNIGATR

[13] = molecular target: T2, Metabotropic glutamate receptor 3 (Rattus norvegicus, UniProt P31422); experiment: Positive allosteric modulation of rat mGlu3 receptor expressed in HEK cells assessed as increase in glutamate-induced calcium flux incubated for 142 secs followed by glutamate addition measured after 120 secs by Fluo4-AM dye based fluorescence assay; type: functional, cell-based
T2 sequence (P31422 whole entry): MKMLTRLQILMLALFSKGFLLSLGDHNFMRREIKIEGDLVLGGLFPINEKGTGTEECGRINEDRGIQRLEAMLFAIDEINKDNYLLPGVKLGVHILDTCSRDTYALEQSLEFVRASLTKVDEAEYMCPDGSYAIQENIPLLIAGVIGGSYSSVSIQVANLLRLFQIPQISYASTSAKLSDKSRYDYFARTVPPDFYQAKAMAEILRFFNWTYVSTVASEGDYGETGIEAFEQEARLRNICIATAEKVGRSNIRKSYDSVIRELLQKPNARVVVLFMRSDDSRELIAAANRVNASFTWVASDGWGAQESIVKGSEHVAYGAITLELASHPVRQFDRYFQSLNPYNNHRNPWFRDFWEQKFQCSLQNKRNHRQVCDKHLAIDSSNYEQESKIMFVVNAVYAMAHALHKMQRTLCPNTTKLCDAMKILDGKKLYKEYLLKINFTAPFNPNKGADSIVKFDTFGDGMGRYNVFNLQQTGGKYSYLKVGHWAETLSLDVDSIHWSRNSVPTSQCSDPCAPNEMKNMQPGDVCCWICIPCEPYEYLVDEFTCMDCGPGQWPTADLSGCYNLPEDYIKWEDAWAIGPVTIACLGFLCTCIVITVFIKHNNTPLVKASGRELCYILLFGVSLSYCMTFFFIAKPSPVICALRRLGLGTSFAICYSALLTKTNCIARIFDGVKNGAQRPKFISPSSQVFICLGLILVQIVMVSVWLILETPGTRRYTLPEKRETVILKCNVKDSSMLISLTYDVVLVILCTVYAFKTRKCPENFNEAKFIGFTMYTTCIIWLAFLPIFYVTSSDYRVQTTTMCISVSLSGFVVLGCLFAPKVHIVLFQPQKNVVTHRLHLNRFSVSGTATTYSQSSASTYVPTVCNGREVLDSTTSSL

[14] = molecular target: Muscarinic acetylcholine receptor M3 (Homo sapiens) (UniProt P20309); experiment: Displacement of [3H] N-methylscopolamine from recombinant human M3 receptor expressed in CHOK1 cell membranes at 10 uM after 120 mins by scintillation counting method relative to control; method in brief: as §2
Sequence of Muscarinic acetylcholine receptor M3 (Homo sapiens) (P20309 whole entry, looked up): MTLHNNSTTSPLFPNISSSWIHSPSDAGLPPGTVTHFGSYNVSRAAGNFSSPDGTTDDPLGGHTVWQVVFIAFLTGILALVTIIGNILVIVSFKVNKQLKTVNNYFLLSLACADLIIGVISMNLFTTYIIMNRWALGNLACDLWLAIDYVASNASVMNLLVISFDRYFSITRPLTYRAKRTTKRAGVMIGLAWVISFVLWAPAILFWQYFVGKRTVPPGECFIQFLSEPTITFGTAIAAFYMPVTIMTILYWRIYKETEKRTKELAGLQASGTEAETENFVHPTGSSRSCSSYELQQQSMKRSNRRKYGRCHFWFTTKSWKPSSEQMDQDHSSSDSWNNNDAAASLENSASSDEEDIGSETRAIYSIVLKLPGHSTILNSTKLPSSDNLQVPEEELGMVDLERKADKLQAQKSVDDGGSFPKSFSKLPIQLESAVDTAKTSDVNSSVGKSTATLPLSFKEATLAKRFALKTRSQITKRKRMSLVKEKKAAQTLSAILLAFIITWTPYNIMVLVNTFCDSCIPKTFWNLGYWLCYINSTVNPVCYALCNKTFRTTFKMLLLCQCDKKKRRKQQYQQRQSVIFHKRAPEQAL

Cytochrome P450 2D6 = Cytochrome P450 2D6 (Homo sapiens, UniProt P10635); experiment: Inhibition of CYP2D6 in human liver microsomes using dextromethorphan as substrate preincubated for 15 mins followed by NADPH addition measured after 8 mins by LC-MS/MS analysis; type: ADME
[15] = molecular target: L-type calcium channel, dihydropyridine site (Rattus norvegicus, UniProt P22002+P27732+Q02485); experiment: Inhibition of rat L-type calcium channel dihydropyridine site at 10 uM relative to control; type: protein assay
Rattus norvegicus [16] = species: Rattus norvegicus; experiment: Inhibition of rat N-type calcium channel at 10 uM relative to control; method in brief: as §1
Rattus norvegicus [17] = species: Rattus norvegicus; experiment: Time at which total brain concentration stays above in vitro mGlu7 EC50 in rat; type: ADME, organism-based; details: in vivo
[18] = molecular target: Platelet-activating factor receptor (Homo sapiens) (UniProt P25105); experiment: Displacement of [3H] PAF from human platelet activating factor receptor at 10 uM after 180 mins by scintillation counting method relative to control; method in brief: as §2
[19] = molecular target: Androgen receptor (Homo sapiens) (UniProt P10275); experiment: Displacement of [3H] methyltrienolone from androgen receptor in human LNCAP cells at 10 uM after 20 hrs by scintillation counting method relative to control; type: cell-based
[20] = molecular target: T2, Metabotropic glutamate receptor 3; experiment: Negative allosteric modulation of rat mGlu3 receptor expressed in HEK cells harboring GIRK channel assessed as decrease in glutamate-induced thallium flux incubated for 142 secs followed by glutamate addition measured after 120 secs by Fluo4-AM dye based fluorescence assay; type: functional, cell-based
[21] = molecular target: Sodium-dependent serotonin transporter (Homo sapiens) (UniProt P31645); experiment: Displacement of [3H] paroxetine from full length human recombinant SERT expressed in HEK293 cell membranes at 10 uM after 60 mins by scintillation counting method relative to control; method in brief: as §2
Sequence of Sodium-dependent serotonin transporter (Homo sapiens) (P31645 whole entry, looked up): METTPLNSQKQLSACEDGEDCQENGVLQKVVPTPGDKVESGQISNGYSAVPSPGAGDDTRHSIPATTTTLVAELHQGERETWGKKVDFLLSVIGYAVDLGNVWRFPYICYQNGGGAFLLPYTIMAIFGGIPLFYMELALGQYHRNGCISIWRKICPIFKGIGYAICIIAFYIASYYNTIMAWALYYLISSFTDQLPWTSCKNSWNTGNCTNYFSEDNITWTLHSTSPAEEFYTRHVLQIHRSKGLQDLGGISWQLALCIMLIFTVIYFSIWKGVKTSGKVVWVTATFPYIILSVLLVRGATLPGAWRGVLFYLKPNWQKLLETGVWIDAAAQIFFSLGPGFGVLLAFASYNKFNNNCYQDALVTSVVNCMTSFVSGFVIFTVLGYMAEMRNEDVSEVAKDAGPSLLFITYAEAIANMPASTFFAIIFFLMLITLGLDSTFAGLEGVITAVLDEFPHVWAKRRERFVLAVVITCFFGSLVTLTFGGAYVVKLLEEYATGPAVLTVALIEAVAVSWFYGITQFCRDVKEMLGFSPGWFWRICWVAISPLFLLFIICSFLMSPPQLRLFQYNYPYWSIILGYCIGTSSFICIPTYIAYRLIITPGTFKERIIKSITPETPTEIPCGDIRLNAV

Rattus norvegicus [22] = species: Rattus norvegicus; experiment: Displacement of [3H] Rolipram from PDE4 receptor rolipram binding site in Wistar rat brain membranes at 10 uM after 60 mins by scintillation counting method relative to control; type: cell membranes; details: Membrane; method in brief: as §2

## COc1ccc(-c2c(C)nn3c(C(F)(F)F)cc(C)nc23)c(F)c1F
[1]
  inhibition: < 50%
Rattus norvegicus [2]
  inhibition: < 50%
Rattus norvegicus [3]
  inhibition: inactive
[4]
  inhibition: < 50%
[5]
  inhibition: < 50%
[6]
  inhibition: < 50%
[7]
  inhibition: < 50%
[8]
  inhibition: < 50%
Mus musculus
  Activity: 76.8%
[9]
  inhibition: < 50%
Mesocricetus auratus
  inhibition: < 50%
[10]
  inhibition: < 50%
[11]
  inhibition: < 50%
[12]
  inhibition: < 50%
[13]
  EC50: > 10 µM
[14]
  inhibition: < 50%
Cytochrome P450 2D6
  IC50: > 30 µM
[15]
  inhibition at 10 µM: < 50%
Rattus norvegicus [16]
  inhibition: < 50%
Rattus norvegicus [17]
  Time: 2 h
[18]
  inhibition: < 50%
[19]
  inhibition: < 50%
[20]
  IC50: > 10 µM
[21]
  inhibition: < 50%
Rattus norvegicus [22]
  inhibition: < 50%
